Test results: ChEMBL document CHEMBL4513216, “Probing the Open Global Health Chemical Diversity Library for Multistage-Active Starting Points for Next-Generation Antimalarials” (ACS Infect Dis, 2020)

Assay: Toxicity liver stage against HepG2, at 10uM
Format: cell-based
Parameters: test concentration 10 uM, cell line HepG2-A16-CD81EGFP
Details: human, HepG2-A16-CD81EGFP cells; read-out: INHIBITION
How it was run: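 Uninfected HepG2-A16-CD81EGFP cells, 3 × 10^3 per well, 1536-well, plated on prespotted compound at 10 μM final, parasite-free screening media added to match infected plates; puromycin 10 μM positive, DMSO 0.5% negative; run in parallel with 48 h PbLuc assay at 37 °C, 5% CO2; viability by CellTiter-Glo luminescence, normalized to controls.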

Point of comparison: `Cc1ccc(S(=O)(=O)NC(=O)CCOCC(C)C)s1`, cytotoxicity at 10 µM -5.36%. Against it:
- CCOc1cc(C)nc(N2CCN(C(=O)Cn3cc(C)cn3)CC2)n1 — lower, -5.43%
- COc1ncccc1NC(=O)N1CCCC(CNC(=O)OC(C)(C)C)C1 (stereo unspecified) — higher, -1.71%
- CC(C)(C)c1cn(C2CCN(C(=O)c3cncnc3)CC2)nn1 — higher, 13%
- CCN(CCCc1ccccc1C)S(C)(=O)=O — higher, 2.86%
- CC(Cn1ccnc1)NC(=O)N1CCN(Cc2cccs2)CC1 (stereo unspecified) — the same, -5.36%
- CCNC(=O)[C@@H]1C[C@H](N)CN1c1cc(C(F)(F)F)nc(N2CCCC2)n1 — higher, -3.97%
- O=C(C[S+]([O-])C1CCCC1)NCCOc1cccc(Cl)c1 (stereo unspecified) — lower, -143%
- Cn1cc(CNc2ccc(CCO)cc2)c(-c2ccncc2)n1 — higher, 5.82%
- CC(=O)N1CCCN(CCn2nc3ccccn3c2=O)CC1 — lower, -137%
- CC(C)c1nc(C2CCCN(C(=O)c3ccc(N(C)C)nn3)C2)no1 (stereo unspecified) — lower, -9.71%
- CC(=O)N1CCN(C(=O)CNc2cccc(OC(F)F)c2C)CC1 — lower, -11.4%
- CCOc1ccc(NC(=O)N(CCN(C)C)C(C)c2ccncc2)cc1 (stereo unspecified) — higher, 5.42%
- COc1ccc(C(=O)NCCCNc2ncccn2)c(OC)c1 — lower, -7.4%
- O=C(C1CCCC1)N1CCn2c(nnc2C2CCCNC2)C1 (stereo unspecified) — higher, 1.19%
- COCC1CN(Cc2ccc(C)o2)Cc2cn(C)nc21 (stereo unspecified) — lower, -9.2%
- CCCOCCCNc1nccc(-c2cn(C)nc2C)n1 — lower, -10.5%
- O=C(NCCc1ccccn1)[C@@]12CCO[C@@H]1CCN(CC1CC1)C2 — higher, 5.79%
- CCn1c(NCc2cccnc2)nc2c(C)nn(C)c2c1=O — higher, 5.17%
- CCCn1ncc(C(=O)NC(C)c2c(C)nn(CC)c2C)c1C (stereo unspecified) — higher, 9.91%
- NS(=O)(=O)CCNC(=O)C1(c2ccc(Br)cc2)CC1 — higher, -4.69%
- CCc1nc(CN2CCCN(C(=O)CCCOC)CC2)cs1 — lower, -14.4%
- CN1CCC(Cc2noc(CC3CC3)n2)CC1 — lower, -9.96%
- COCCN1CC[C@H]2OCC[C@@H](C(=O)Nc3cccnc3)[C@@H]2C1 — higher, 4.81%
- O=C1CCNc2ncc(-c3ccc(Cl)cc3)cc2CN1C1CC1 — higher, 9.78%
- O=C(Cc1ccsc1)N1C[C@@H]2COC[C@]2(COc2cccnc2)C1 — lower, -99.3%
- Cc1nc(C(C)n2cc3[nH]cccc-3c2=O)cs1 (stereo unspecified) — higher, -3.13%
- Cc1noc(C)c1CN1C(=O)[C@@H]2CC[C@H]1CN(C(=O)c1cscn1)C2 — lower, -10.6%
- COc1coc(CN2CCCC(CCc3ccc(F)c(F)c3)C2)cc1=O (stereo unspecified) — higher, 1.95%
- COc1ccc(CN2CCOC[C@H](OCCC(C)C)C2)cc1 — higher, -4.04%
- Cc1ccc(NC2CCN(C(=O)Cc3ccc(C#N)cc3)CC2)nn1 — lower, -6.83%
- OC[C@@H]1CCCN1c1ccc(-c2nc(CCc3ccccc3)no2)cn1 — higher, -0.134%
- O=C(c1cc(C2CC2)on1)N1C[C@H]2CC[C@](O)(c3ccccc3F)[C@H]2C1 — higher, 5.37%
- CC(C)=CCN1CCN(Cc2ncc[nH]2)[C@H]2CS(=O)(=O)C[C@H]21 — higher, 5.44%
- COc1ccc(Cc2ncc3c(n2)CN(C(=O)C2COCCO2)C3)cc1 (stereo unspecified) — higher, -0.579%
- Cc1cnn(CCCNC(=O)C2CCCCN2Cc2cccnc2)c1 (stereo unspecified) — lower, -8.97%
- CCCN1CCN(C(=O)c2cncnc2C)[C@H]2CS(=O)(=O)C[C@H]21 — higher, 0.145%
- O=C(COCc1nc(-c2ccncc2)no1)N1CCCCCC1 — lower, -8.83%
- Fc1cc(CNCc2ccc3c(c2)CCO3)ccc1N1CCOCC1 — lower, -7.24%
- Cc1ccc(C2=CCN(C(=O)C3CCN(C)C(=O)C3)CC2)cc1 (stereo unspecified) — lower, -12.1%
- CC(C)(O)C1CCCN(C(=O)Nc2nc(-c3ccccc3)ns2)C1 (stereo unspecified) — lower, -137%
- N#CC(NC(=O)c1cccc2c1OCCO2)c1ccc(F)cc1F (stereo unspecified) — higher, -2.61%
- Cc1ccc(N2C[C@@H](CN3CCOCC3)[C@@H](CO)C2)nn1 — higher, 7.13%
- COc1ccc(NC(=O)NCC(C)N2CCc3ccccc32)cc1 (stereo unspecified) — higher, -2.42%
- Cc1cc(NC(N)=O)ccc1OCC(F)(F)F — higher, -0.883%
- NCc1n[nH]c(-c2ccc(F)cc2)n1 — higher, 0.186%
- CS(=O)(=O)c1ccc(NC(=O)NCCC2=CCCCC2)cc1 — higher, -0.529%
- CC(=O)Nc1cccc(C(=O)Nc2cnc3n2CCCC3)c1 — higher, 4.36%
- COCCN(Cc1nccs1)C(=O)c1c(C)cc(C)[nH]c1=O — higher, 0.0773%
- O=S(=O)(NCCn1ccc(-c2ccncc2)n1)C1CC1 — higher, 0.794%
- O=C(NCCOc1ccc(F)c(F)c1)NCc1cccc(CO)c1 — lower, -8.86%
- Cn1cc(CN2C[C@H]3CCN(C(=O)c4cscn4)C[C@H]3C2)cn1 — higher, 4.12%
- CC1(NC(=O)Cc2csc(-c3ccccc3Cl)n2)CCS(=O)(=O)C1 (stereo unspecified) — lower, -9.81%
- COCCN1CCCC2(CCN(c3nc(C)nc4c3CCC4)C2)C1=O (stereo unspecified) — lower, -11.4%
- Cc1ccc(CN(CCCn2ccnc2)Cc2c[nH]nc2C(C)(C)C)s1 — higher, -3.91%
- CC(Sc1nncn1C)C(=O)NCCCOc1ccc(F)cc1 (stereo unspecified) — lower, -49.2%
- CCC(=O)N1CCCC1(C)c1nc(C)no1 (stereo unspecified) — higher, 1.34%
- O=c1[nH]c(-c2ccc(Cl)cc2)nc2c1CCNC2 — higher, 4.42%
- COc1ccc(CN2CCN(C(=O)N(C)C)[C@@H]3CS(=O)(=O)C[C@@H]32)cc1F — higher, 1.24%
- CCc1nc(C)sc1CN1CC[C@@](O)(C2CC2)[C@H](C)C1 — lower, -10.3%
- COCCC(=O)N1CCC2(CCCN(Cc3cc(OC)ccc3F)C2)C1 (stereo unspecified) — higher, 3.55%
- CN(Cc1ccccc1)C(=O)Cn1nc(N2CCSCC2)ccc1=O — higher, 0.585%
- CCc1cnc(NCc2nc(COC)no2)nc1 — higher, 7.36%
- N#CC1(NC(=O)c2ccc(F)cc2OC(F)F)CCOCC1 — higher, 2.24%
- CC(=O)N(C)CC(=O)Nc1ccc(C)cc1OCc1ccccc1 — higher, 2.22%
- Cc1nnc(C(C)NCC2(c3ccc(F)cc3)CCCCC2)o1 (stereo unspecified) — higher, 2.39%
- O=C(c1cnccn1)N1C[C@@H]2CCN(c3cccnc3)C[C@@H]2C1 — lower, -65.8%
- Clc1cccc2c1CCN(Cc1nc(CC3CC3)no1)C2 — higher, 0.873%
- CCc1ccc(C(=O)O)cc1S(=O)(=O)N(C)c1cccc(C)c1 — lower, -8.2%
- NC(=O)CCCNC(=O)COc1ccccc1C(F)(F)F — higher, 2.49%
- O=C(NC1CCCCC1)N1CCCC1c1nnc2n1CCNC2 (stereo unspecified) — higher, 14.4%
- Cc1cnn(CC2CCCCN2C(=O)c2nccnc2N)c1 (stereo unspecified) — higher, -3.03%
- Cc1ccc2c(n1)N(CCN(C)C)CCN(C(=O)c1ccco1)C2 — lower, -65.8%
- CC(C)=CCN1CCOC(Cn2nc(C)cc2C)C1 (stereo unspecified) — lower, -9.93%
- O=C(CC1CCCC1)N1CCCC1c1ccc(CN2CCOCC2)cn1 (stereo unspecified) — higher, 1.37%
- CCc1nccn1C1CCCN(C(=O)c2csc(NC(C)=O)n2)C1 (stereo unspecified) — lower, -13%
- COCc1cccc(S(=O)(=O)N2CCSCC2)c1 — higher, 8.19%
- O=c1occ(CN2CCCCCC2)c(O)c1CN1CCCCCC1 — lower, -8.1%
- CCn1c(N)nc2cc(C(=O)NCCc3nnc(C)s3)cnc21 — higher, -2.46%
- CCOc1ccc(N2CCC(C(O)c3ccccc3)CC2)nn1 (stereo unspecified) — higher, -2.2%
- Cc1cc2nc(C(C)C)cc(NCc3ccncc3)n2n1 — higher, 2.63%
- N[C@H]1CN(C(=O)c2ccccc2OCCc2ccccc2)C[C@@H]1C1CC1 — higher, -2.68%
- O=C(c1ccc(-n2ccnc2)nn1)N1CCCCC1Cn1cccn1 (stereo unspecified) — higher, -4.49%
- CN(C1CCCC1)C(C)(C)C(=O)NCCNC(N)=O — lower, -46.3%
- Cn1ccnc1CNC(=O)c1ccnc(C2CCNCC2)c1 — higher, 5.8%
- O=C(NCCO)c1ccn(-c2ccc3ccccn23)n1 — lower, -8.21%
- Cn1cc(N2CC3(CCN(S(=O)(=O)C4CC4)C3)CC2=O)cn1 (stereo unspecified) — lower, -9.82%
- Cn1nccc1CCC(=O)N1CCCC(Cc2cccnc2)C1 (stereo unspecified) — higher, -3.14%
- COc1cc(C2Nc3cc(Cl)ccc3C3=NCCN32)cc(OC)c1OC (stereo unspecified) — lower, -24.8%
- CC(C)c1nccn1-c1cccc(C2CCCN(S(=O)(=O)N(C)C)C2)n1 (stereo unspecified) — higher, -3.11%
- CC(C)(C)CN1CCCC12CCN(S(=O)(=O)c1ccccc1)C2 (stereo unspecified) — lower, -67.5%
- CC(=O)c1cnc(NCC2OCCc3ccccc32)nc1C (stereo unspecified) — lower, -48.9%
- CCc1nc(C)c(C2CC(=O)Nc3c2c(C(C)(C)C)nn3C)[nH]1 (stereo unspecified) — higher, 2.63%
- CN(CC(=O)NCC(F)(F)F)C(=O)c1ccc(=O)[nH]c1 — higher, -4.39%
- CC(C)=CCN1CCN(C(C)c2cccnc2)CC1 (stereo unspecified) — higher, -2.65%
- O=S(=O)(Cc1ccccc1)NC[C@H]1Cn2ccnc2CO1 — higher, 6.88%
- O=C(c1sccc1Cl)N1CCC(Cn2cc(CO)nn2)CC1 — lower, -7.12%
- COCC(=O)N1CCCC1c1ccc(C(=O)NCc2ccccc2Cl)s1 (stereo unspecified) — higher, -0.909%
- Cc1ccc(OCCN2CCC(c3nc(C)n4c(C)csc34)CC2)cc1 — higher, 1.94%
- O=C(c1ccc(F)cc1)N1CCC2(CCN(Cc3ccccn3)C2=O)C1 (stereo unspecified) — lower, -136%
- CC(NC(=O)NCCCN(C)S(C)(=O)=O)c1cccnc1 (stereo unspecified) — lower, -12.5%
- CCn1cc2c(n1)CN(C(=O)c1ccncc1)CC2COCC1CC1 (stereo unspecified) — higher, -2.37%
- OC1(CN2CCOC(CNc3cccnn3)C2)CCCCC1 (stereo unspecified) — higher, -4.67%
- O=S(=O)(CCC1CCCO1)NCc1ncc(-c2ccccc2)o1 (stereo unspecified) — higher, 3.7%
- CC(O)CN1CCC(CNCc2ccccc2Br)CC1 (stereo unspecified) — lower, -13.2%
- CNC(=O)C1Cn2ccnc2C2(CCN(C(=O)c3ccoc3C)CC2)O1 (stereo unspecified) — lower, -157%
- Cc1c(CNC(=O)c2cn(CCC3CCCCN3)nn2)cnn1C (stereo unspecified) — higher, -3.44%
- O=C(O)[C@@H]1CN(C(=O)CCN2CCCCC2)C[C@H]1c1ccccc1 — higher, 1.25%
- CC(=O)N1CCC12CCN(Cc1ccco1)CC2 — higher, 1.17%
- CCn1nc(C)c2nc(C(C)C)nc(N3CCC(O)CC3)c21 — higher, 1.3%
- CC(C)c1n[nH]c(C2CN(C(=O)c3cn4ccccc4n3)CCO2)n1 (stereo unspecified) — higher, 0.153%
